Experimental data taken from ChEMBL document CHEMBL2146438, “Radiolabeled cyclosaligenyl monophosphates of 5-iodo-2'-deoxyuridine, 5-iodo-3'-fluoro-2',3'-dideoxyuridine, and 3'-fluorothymidine for molecular radiotherapy of cancer: synthesis and biological evaluation” (J Med Chem, 2012).
Active and inactive are the calls of the source. No cut-off for these calls is given here.

Experiments:
[1] = tested on: U-87MG ATCC; test: Cytotoxicity against human U87MG cells assessed as cell death at 18.5 kBq/mL after 8 weeks by clonogenic assay; format: functional, cell-based; conditions: tested as the 125I-labelled form
Outline: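 U-87 MG cells treated 24 h with increasing 125I agent concentrations, then grown in fresh medium; colony formation followed up to eight weeks versus vehicle-treated controls.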

[2] = tested on: LS174T; test: Cytotoxicity against human LS 174T cells assessed as colony formation at 185 kBq/mL after 4 hrs by clonogenic assay relative to control; format: functional, cell-based; conditions: tested as the 125I-labelled form
Outline: (§1)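 LS 174T cells exposed 4 h to 185 kBq/mL 125I agent, harvested immediately and plated for clonogenic survival (relative to untreated controls); 125I retained in nuclear DNA measured as mBq/cell.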

[3] = tested on: LS174T; test: Cytotoxicity against human LS 174T cells assessed as incorporation of radioisotope at 185 kBq/mL after 4 hrs by gamma counting; format: functional, cell-based; conditions: tested as the 125I-labelled form; outline: as §1
[4] = Half life of the compound in phosphate buffer at pH 7.3; format: physicochemical
[5] = target: Cholinesterase (Homo sapiens, UniProt P06276); test: Inhibition of human BChE after 24 hrs by microplate reader method
[6] = Chemical stability of the compound in phosphate buffer at pH 7.3; format: physicochemical
[7] = tested on: OVCAR-3; test: Cellular uptake in human OVCAR3 cells at 16.7 +/- 1.2 kBq/mL after 3 hrs by gamma counting; format: ADME, cell-based; conditions: ovcar-3, 3 h
Outline: (§2)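 Time-course uptake of resolved 125I-labelled diastereomers in LS 174T (colorectal) or OVCAR-3 (ovarian) cells at the stated radioactive concentration; cell-associated radioactivity counted at each time point; mean and std dev, n = 3 per time.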

[8] = Cellular uptake in human LS 174T cells at 13.6 +/- 0.4 kBq/mL after 3 hrs by gamma counting; format: ADME, cell-based; conditions: ls174t; outline: as §2
[9] = Cellular uptake in human U87MG cell cytoplasm incubated for 1 hr followed by compound wash out measured after 24 hrs by gamma counting; format: ADME, cell-based; conditions: u-87mg atcc
Outline: (§3)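 U-87 MG cells treated 1 h with 125I-labelled diastereomers, fractionated either immediately or after 24 h in fresh nonradioactive medium; 125I counted in cytoplasm, soluble nuclear fraction and DNA.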

[10] = Cellular uptake in human U87MG cell nucleus incubated for 1 hr followed by compound wash out measured after 24 hrs by gamma counting; format: ADME, cell-based; conditions: u-87mg atcc; outline: as §3
[11] = Cellular uptake in human U87MG DNA incubated for 1 hr followed by compound wash out measured after 24 hrs by gamma counting; format: ADME, cell-based; conditions: u-87mg atcc; outline: as §3
[12] = tested on: Nucleic Acid; test: Binding affinity to human U87MG cell DNA at 19.6 kBq/mL after 40 hrs by gamma counting; format: nucleic-acid assay; conditions: U-87MG ATCC, tested as the 125I-labelled form
Outline: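 U-87 MG cells incubated 40 h with 19.6 kBq/mL 125I-labelled agent; 125I in DNA measured (genomic tips DNA isolation), expressed as mBq 125I/cell.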

[13] = tested on: Nucleic Acid; test: Binding affinity to human U87MG cell DNA at 27.3 kBq/mL incubated for 24 hrs followed by compound wash out measured after 144 hrs by gamma counting; format: nucleic-acid assay; conditions: U-87MG ATCC, tested as the 125I-labelled form
Outline: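 U-87 MG cells treated 24 h with 27.3 kBq/mL 125I-labelled agent, then grown a further 144 h in fresh medium; 125I retained in DNA counted.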

[14] = tested on: Nucleic Acid; test: Binding affinity to human U87MG cell DNA at 185 kBq/mL after 120 hrs by gamma counting; format: nucleic-acid assay; conditions: U-87MG ATCC, tested as the 125I-labelled form
Outline: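 U-87 MG glioblastoma cells exposed continuously to 185 kBq/mL 125I-labelled agent for 120 h; DNA isolated and DNA-associated 125I counted.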

[15] = tested on: U-87MG ATCC; test: Cytotoxicity against human U87MG cells at 4.76 kBq/mL assessed as cell survival incubated for 1 hr followed by compound wash out measured after 24 hrs by clonogenic assay; format: functional, cell-based; conditions: tested as the 125I-labelled form
Outline: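 U-87 MG cells treated 1 h with 4.76 kBq/mL 125I agent, then plated immediately or grown 24 h in fresh medium before clonogenic assay; surviving fraction relative to untreated control colonies.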

[16] = tested on: OVCAR-3; test: Cellular uptake in human OVCAR3 cells after 3 hrs by gamma counting; format: ADME, cell-based; conditions: ovcar-3, 3 h
Outline: (§4)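 Concentration-dependent uptake: LS 174T or OVCAR-3 cells exposed to increasing concentrations of 125I-labelled diastereomers for 3 h; 131IUdR added to the medium as internal standard of proliferation; saturable uptake fitted to give Bmax as molecules/cell.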

[17] = tested on: OVCAR-3; test: Cellular uptake in human OVCAR3 cells at 46.9 +/- 1.1 kBq/mL up to 90 mins by gamma counting; format: ADME, cell-based; conditions: ovcar-3, 1.5 h; outline: as §2
[18] = Cellular uptake in human LS 174T cells at 46.9 +/- 1.1 kBq/mL after 90 mins by gamma counting; format: ADME, cell-based; conditions: ls174t, 1.5 h; outline: as §2
[19] = Cytotoxicity against human LS 174T cells assessed as colony formation at 114.5 kBq/mL incubated for 4 hrs measured after 21 days by clonogenic assay; format: functional, LS174T
Outline: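 LS 174T cells exposed 4 h to 114.5 kBq/mL 125I agent, cultured 24 h in nonradioactive medium, then harvested and plated; colonies counted after 21 days; surviving fraction = treated colonies / untreated control colonies.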

[20] = Cellular uptake in human U87MG cells by gamma counting; format: ADME, cell-based; conditions: u-87mg atcc
[21] = tested on: OVCAR-3; test: Cellular uptake in human OVCAR3 cells at 46.9 +/- 1.1 kBq/mL after 90 mins by gamma counting; format: ADME, cell-based; conditions: ovcar-3, 1.5 h; outline: as §2
[22] = Cellular uptake in human LS 174T cells at 46.9 +/- 1.1 kBq/mL up to 90 mins by gamma counting; format: ADME, cell-based; conditions: ls174t, 1.5 h; outline: as §2
[23] = Cellular uptake in human LS 174T cells after 3 hrs by gamma counting; format: ADME, cell-based; conditions: ls174t; outline: as §4
[24] = tested on: OVCAR-3; test: Cellular uptake in human OVCAR3 cells at 35.1 +/- 0.3 kBq/mL after 3 hrs by gamma counting; format: ADME, cell-based; conditions: ovcar-3, 3 h; outline: as §2
[25] = Cellular uptake in human LS 174T cells at 35.1 +/- 0.3 kBq/mL after 3 hrs by gamma counting; format: ADME, cell-based; conditions: ls174t; outline: as §2
[26] = tested on: OVCAR-3; test: Cellular uptake in human OVCAR3 cells at 35.1 +/- 0.3 kBq/mL after 6 hrs by gamma counting; format: ADME, cell-based; conditions: ovcar-3, 6 h
Outline: (§5)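 Time-course uptake in LS 174T or OVCAR-3 cells at 35.1±0.3 kBq/mL, continued to 6 h; cell-associated 125I counted; mean and std dev, n = 3 per time.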

[27] = Cellular uptake in human LS 174T cells by gamma counting; format: ADME, cell-based; conditions: ls174t
[28] = Cellular uptake in human LS 174T cells at 35.1 +/- 0.3 kBq/mL after 6 hrs by gamma counting; format: ADME, cell-based; conditions: ls174t; outline: as §5
[29] = Cellular uptake in human OVCAR3 cell nucleus assessed as per 10^3 cells after 24 hrs by gamma counting; format: ADME, cell-based; conditions: ovcar-3, 24 h, 24 h
Outline: (§6)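 OVCAR-3 cells incubated 1 h with 55.5 (0.04) kBq/mL 125I-labelled agent (diastereomer mixtures or resolved slow isomers); fractionated either immediately or after 24 h further growth in fresh nonradioactive medium; 125I in cytoplasm and nucleus counted as cpm/10^3 cells with std dev.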

[30] = Cellular uptake in human OVCAR3 cytoplasm at 55.5 kBq/mL incubated for 1 hr followed by compound wash out measured after 24 hrs by gamma counting; format: ADME, cell-based; conditions: ovcar-3, 1 h; outline: as §6
[31] = Cellular uptake in human OVCAR3 cell cytoplasm assessed as per 10^3 cells after 1 hr by gamma counting; format: ADME, cell-based; conditions: ovcar-3, 1 h, 1 h; outline: as §6
[32] = Cellular uptake in human OVCAR3 cell nucleus assessed as per 10^3 cells after 1 hr by gamma counting; format: ADME, cell-based; conditions: ovcar-3, 1 h, 1 h; outline: as §6
[33] = Cellular uptake in human OVCAR3 cell cytoplasm assessed as per 10^3 cells after 24 hrs by gamma counting; format: ADME, cell-based; conditions: ovcar-3, 24 h, 24 h; outline: as §6
[34] = Cellular uptake in human LS 174T cells at 17.5 +/- 0.3 kBq/mL after 3 hrs by gamma counting; format: ADME, cell-based; conditions: ls174t; outline: as §2

Cholinesterase, sequence (P06276 whole entry): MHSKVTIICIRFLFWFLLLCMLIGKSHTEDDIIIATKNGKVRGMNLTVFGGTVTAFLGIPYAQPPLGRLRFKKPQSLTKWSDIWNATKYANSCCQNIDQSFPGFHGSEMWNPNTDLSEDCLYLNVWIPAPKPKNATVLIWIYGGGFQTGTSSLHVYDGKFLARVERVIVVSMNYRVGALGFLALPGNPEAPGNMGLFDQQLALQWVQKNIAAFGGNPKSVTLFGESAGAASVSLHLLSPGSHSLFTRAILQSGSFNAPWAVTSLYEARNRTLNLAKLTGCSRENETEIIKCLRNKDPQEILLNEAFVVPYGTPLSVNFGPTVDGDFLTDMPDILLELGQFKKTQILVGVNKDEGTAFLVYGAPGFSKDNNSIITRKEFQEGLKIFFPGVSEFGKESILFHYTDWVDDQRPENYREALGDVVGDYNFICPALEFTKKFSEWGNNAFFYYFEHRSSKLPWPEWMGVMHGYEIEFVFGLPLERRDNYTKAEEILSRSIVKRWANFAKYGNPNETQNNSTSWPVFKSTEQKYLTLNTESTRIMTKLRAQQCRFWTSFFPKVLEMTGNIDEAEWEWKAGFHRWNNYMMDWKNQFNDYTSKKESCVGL

O=c1[nH]c(=O)n([C@H]2C[C@H](O)[C@@H](COP3(=O)OCc4ccccc4O3)O2)cc1I (stereo in doubt; form 3)
Activity [1]: Active

Cc1cccc2c1OP(=O)(OC[C@H]1O[C@@H](n3cc(I)c(=O)[nH]c3=O)C[C@@H]1O)OC2 (stereo in doubt; form 4)
Activity [2]: Active | Activity [3]: Active

CC(C)(C)c1cc(C(C)(C)C)c2c(c1F)COP(=O)(O[C@H]1C[C@H](n3cc(I)c(=O)[nH]c3=O)O[C@@H]1CO)O2 (stereo in doubt; form 2)
t1/2 [4]: 17.3 h | IC50 [5]: > 3 mM | K [6]: 6.67 ×10⁻⁴ /min

CC(C)(C)c1cc(C(C)(C)C)c2c(c1F)COP(=O)(OC[C@H]1O[C@@H](n3cc([125I])c(=O)[nH]c3=O)C[C@@H]1O)O2 (stereo partly drawn)
Drug uptake [7]: Active | Drug uptake [8]: Active

CC(C)(C)c1cc(C(C)(C)C)c2c(c1F)COP(=O)(OC[C@H]1O[C@@H](n3cc([125I])c(=O)[nH]c3=O)C[C@@H]1F)O2 (stereo in doubt; form 1)
t1/2 [4]: 38.5 h | Drug uptake [9]: Active | Drug uptake [10]: Active | K [6]: 3.01 ×10⁻⁴ /min | Drug uptake [11]: Active

O=c1[nH]c(=O)n([C@H]2C[C@H](O)[C@@H](COP3(=O)OCc4ccccc4O3)O2)cc1I (stereo in doubt; form 4)
Activity [12]: Active | Activity [1]: Active | Activity [13]: Active | Activity [14]: Active

CC(C)(C)c1cc(C(C)(C)C)c2c(c1F)COP(=O)(OC[C@H]1O[C@@H](n3cc(I)c(=O)[nH]c3=O)C[C@@H]1F)O2 (stereo in doubt)
Activity [15]: inactive

O=c1[nH]c(=O)n([C@H]2C[C@H](O)[C@@H](COP3(=O)OCc4ccccc4O3)O2)cc1[125I] (stereo in doubt; form 1)
Drug uptake [16]: Dose-dependent effect | t1/2 [4]: 5.1 h | Drug uptake [17]: Active | Drug uptake [18]: Active | Activity [19]: 60% | Drug uptake [20]: Dose-dependent effect | K [6]: 2.25 ×10⁻³ /min | Drug uptake [21]: Active | Drug uptake [22]: Active | Drug uptake [23]: Dose-dependent effect

Cc1cccc2c1OP(=O)(OC[C@H]1O[C@@H](n3cc([125I])c(=O)[nH]c3=O)C[C@@H]1O)OC2 (stereo in doubt; form 1)
Drug uptake [24]: Active | t1/2 [4]: 21.2 h | Drug uptake [25]: Active | Drug uptake [26]: Active | Drug uptake [27]: Active | Drug uptake [28]: Active | K [6]: 5.44 ×10⁻⁴ /min

Cc1cccc2c1OP(=O)(OC[C@H]1O[C@@H](n3cc([125I])c(=O)[nH]c3=O)C[C@@H]1O)OC2 (stereo in doubt; 7b)
Drug uptake [29]: 25.9 cpm | Drug uptake [30]: Active | Drug uptake [31]: 11.7 cpm | Drug uptake [32]: 4.5 cpm | Drug uptake [33]: 1.6 cpm

Cc1cccc2c1OP(=O)(OC[C@H]1O[C@@H](n3cc(I)c(=O)[nH]c3=O)C[C@@H]1O)OC2 (stereo in doubt; form 3)
Activity [3]: Active

O=c1[nH]c(=O)n([C@H]2C[C@H](O)[C@@H](COP3(=O)OCc4ccccc4O3)O2)cc1[125I] (stereo in doubt; form 2)
Drug uptake [29]: 31.3 cpm | t1/2 [4]: 7.6 h | Drug uptake [31]: 14.8 cpm | Activity [19]: 38% | Drug uptake [32]: 4.9 cpm | K [6]: 1.52 ×10⁻³ /min | Drug uptake [33]: 6 cpm

CC(C)(C)c1cc(C(C)(C)C)c2c(c1F)COP(=O)(OC[C@H]1O[C@@H](n3cc([125I])c(=O)[nH]c3=O)C[C@@H]1O)O2 (stereo in doubt)
Drug uptake [29]: 91.6 cpm | Drug uptake [31]: 87.3 cpm | Drug uptake [32]: 7.8 cpm | Drug uptake [34]: Active | Drug uptake [33]: 2.8 cpm
